# Compound activity: PubChem BioAssay, several laboratories
# APOBEC3A inh – APOBEC3A ssDNA deaminase inhibitors, primary screen, selectivity assay for APOBEC3G inhibitor project, biochemical, FAM/TAMRA oligo cleavage fluorescence | DNA dC->dU-editing enzyme APOBEC-3A (Homo sapiens), P31941 | hit rate 0.41% among 330,000 | inhibition, % at 20 µM | recombinant A3A, FAM/TAMRA ssDNA deamination fluorescence;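 active = at least 40% inhibition at 20 µM here, with at most 30% in a related deaminase screen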;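 also: plate controls were A3A with DMSO for no effect and wells lacking A3A enzyme for full effect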
# Arrestin-AP2 inh – inhibitors of beta-arrestin/AP2 binding, primary screen, biochemical, GPCR trafficking, flow cytometry; hit rate 0.31% among 340,000; AID 504490, 2011; FITC-arrestin peptide / GST-AP2 beads; AP2 beta2 appendage carries R879A mutation; inhibition, % at 10 µM; beta-arrestin 1 C-terminal peptide binding to AP2 beta2-adaptin appendage (human);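 active = inhibition above a set limit, near 3 SD of compounds lacking own fluorescence, cut at about 54% in these data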;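 also: plate controls were DMSO wells for no effect and 5 µM unlabelled arrestin peptide for full effect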
#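 test system = AP2 appendage R879A on GSH beads | buffer or medium = PBS plus Tween 20 (0.05%) and BSA (0.1%) | incubation = 12 min plus 1 h, RT | detection = bead flow cytometry, FITC channel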
# AHR activator – AHR activators, primary screen, cell-based, luminescence, luciferase reporter, human | AHR-responsive luciferase reporter cells | activation, % at 5 µM | hit rate 2.5% among 320,000 | AID 2796, 2010; in the data active = activation above about 47%;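 also: 0% = vehicle wells and 100% = reference agonist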
# APOBEC3G inh – APOBEC3G DNA deaminase inhibitors, primary screen, biochemical, fluorescence, single-stranded DNA substrate, uHTS; DNA dC->dU-editing enzyme APOBEC-3G (Homo sapiens), Q9HC16; AID 493012, 2011; hit rate 0.28% among 330,000; recombinant A3G, ssDNA deamination FAM/TAMRA fluorescence; inhibition, % at 20 µM;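 active = inhibition of at least 40% at 20 µM, with no more than 30% in the related APOBEC3A deaminase screen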;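 also: plate controls were DMSO wells with A3G for no effect and wells lacking A3G enzyme for full effect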
# PolyA inhibitor – polyadenylation inhibitors in yeast reporter cells, primary screen, luminescence, S. cerevisiae. S. cerevisiae SKY197-pL101 polyadenylation reporter, beta-gal luminescence; efflux-impaired pdr1/pdr3 knockout yeast; score 100 = 6 SD above DMSO. activity score, % at 12 µM. hit rate 0.02% among 300,000;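 active = lowest replicate activity score at least 50, where 100 means six control SD above control mean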;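 also: yeast exposed to compound for 9 h at 30 °C; higher score means more reporter readthrough which indicates perturbed polyadenylation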
# UCH37 inh – inhibitors of human UCH37 deubiquitinase, primary screen, biochemical, Ub-AMC cleavage, fluorescence. Ubiquitin carboxyl-terminal hydrolase isozyme L5 (Homo sapiens), Q9Y5K5. purified proteasome/UCH37. inhibition, % (concentration not given with the values). hit rate 0.33% among 330,000. AID 588478, 2011;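 active = mean inhibition over replicate wells above about 20%, limit read from the data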;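 also: 0% = compound-free wells with enzyme and 100% = wells lacking proteasome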
#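 Material: human UCH37 enzyme supplied as purified proteasome complex. Measure: % inhibition of Ub-AMC cleavage fluorescence. Medium: pH 7.4 Tris-HCl (50 mM) with ovalbumin, ATP-MgCl2, DTT. Times: 30 min preincubation with enzyme, 25 min cleavage at room temperature. Detection: AMC fluorescence intensity at 355/460 nm.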
# Arr-AP2 CP1 – inhibitors of arrestin peptide binding to AP2, confirmation, biochemical, cherry pick 1, flow cytometry beads; shares compounds with Arrestin-AP2 inh; GST-AP2 beads, FITC arrestin peptide binding; GST-fused beta2-adaptin appendage, R879A mutant; inhibition, % at 10 µM; hit rate 2% among 1,300; AID 504908, 2011;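 active = inhibition above a set limit, roughly 3 SD of non-fluorescent compound noise, cut at about 38% in these data; inactive = inhibition at or below that limit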;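 also: loss of bead fluorescence from 50 nM FITC arrestin peptide bound to appendage; 0% = negative control wells and 100% = excess unlabelled arrestin peptide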
# Target sequence (P63010 whole entry, looked up, the tested form may be a part, one chain of several): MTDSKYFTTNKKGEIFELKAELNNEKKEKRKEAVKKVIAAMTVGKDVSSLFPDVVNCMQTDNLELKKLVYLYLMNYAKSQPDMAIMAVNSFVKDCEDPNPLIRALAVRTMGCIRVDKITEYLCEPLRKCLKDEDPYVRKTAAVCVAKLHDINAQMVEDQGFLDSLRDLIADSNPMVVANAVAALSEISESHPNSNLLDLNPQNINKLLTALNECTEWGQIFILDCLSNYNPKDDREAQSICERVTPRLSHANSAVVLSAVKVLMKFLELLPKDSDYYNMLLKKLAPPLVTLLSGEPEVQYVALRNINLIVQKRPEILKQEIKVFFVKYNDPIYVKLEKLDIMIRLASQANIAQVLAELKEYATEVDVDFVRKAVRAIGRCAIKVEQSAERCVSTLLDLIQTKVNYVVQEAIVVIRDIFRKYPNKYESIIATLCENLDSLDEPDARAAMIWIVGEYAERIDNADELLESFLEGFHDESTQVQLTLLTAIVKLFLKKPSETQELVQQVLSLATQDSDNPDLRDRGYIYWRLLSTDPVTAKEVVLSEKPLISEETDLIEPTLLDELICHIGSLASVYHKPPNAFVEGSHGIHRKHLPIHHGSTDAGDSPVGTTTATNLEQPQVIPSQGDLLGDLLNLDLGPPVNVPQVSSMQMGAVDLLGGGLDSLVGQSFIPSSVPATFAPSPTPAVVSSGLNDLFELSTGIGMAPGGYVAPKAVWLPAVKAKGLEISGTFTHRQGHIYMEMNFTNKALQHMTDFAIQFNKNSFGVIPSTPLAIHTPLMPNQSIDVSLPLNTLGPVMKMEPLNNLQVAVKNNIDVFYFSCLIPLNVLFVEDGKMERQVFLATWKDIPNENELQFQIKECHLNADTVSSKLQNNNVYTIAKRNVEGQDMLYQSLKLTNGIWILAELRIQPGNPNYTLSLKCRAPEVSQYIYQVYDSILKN
# GST-FITC bead – GST-fluorescein capture on glutathione beads, confirmation, artefact control for arrestin-AP2 inhibitor project, biochemical, cherry pick 1, flow cytometry. GST-fluorescein binding to GSH beads, fluorescence, counter-screen. AID 588338, 2011. shares compounds with Arrestin-AP2 inh. hit rate 2% among 1,300. inhibition, % at 10 µM;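 active = inhibition above 50%, about 3 SD of the inhibition seen with non-fluorescent compounds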;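 also: fluorescein maleimide labelled GST captured on 4 micron glutathione beads; higher means more loss of bead fluorescence from quenching or blocked binding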
# * marks the source's active call; other numbers are inactive results; · = not tested or not shown. Rows were chosen to be rich in hits. Some 3.4% of all compounds tested hit in one or more screens of this group.
SMILES,APOBEC3A inh,Arrestin-AP2 inh,AHR activator,APOBEC3G inh,PolyA inhibitor,UCH37 inh,Arr-AP2 CP1,GST-FITC bead
CC(=O)Nc1ccc(C(=O)NN=Cc2ccccc2OCc2ccccc2)cc1,·,·,·,·,·,1.5,·,·
CSc1nc2c(c(=O)[nH]c(=O)n2C)n1Cc1ccccc1Cl,-3.6,-0.9,-2.5,-7.2,15.0,1.4,·,·
CCCCCC(=O)N1CC2(CC(c3cccc(NC(=O)[C@@H]4CCC(=O)N4)c3)=NO2)C[C@@H]1C(N)=O (stereo partly specified),-2.7,-2.0,0.2,-4.6,-11.2,-0.4,·,·
O=c1oc2ccccc2c2c1C(c1ccc(Cl)cc1)Nc1ccc3ccccc3c1-2 (stereo unspecified),4.9,84.7*,5.9,-4.6,-9.2,-34.0,-5.4,-1.0
C/C=C/C=NNc1nc(C)cc(=O)[nH]1,·,·,·,·,·,1.1,·,·
Oc1c(Cl)cc(Cl)cc1C=Nc1nccs1,·,·,·,·,·,-0.2,·,·
O=C(NN=C(CC(=O)c1cccs1)C(F)(F)F)c1ccc(O)cc1,·,·,·,·,·,4.1,·,·
Cc1c(C(=O)NCc2cccnc2)oc2c1C(=O)CC(C)(C)C2,-0.9,3.7,17.4,-8.4,6.0,1.7,·,·
O=C(NN=Cc1ccncc1)C12CC3CC(CC(C3)C1)C2,·,·,·,·,·,1.3,·,·
O=C(CCc1ccccc1Cl)Nc1ccc(S(=O)(=O)N2CCOCC2)cc1,0.1,58.8*,-0.1,-3.8,8.2,0.3,-3.9,-2.4
O=C1C2C3C=CC(C4CC34)C2C(=O)N1N=Cc1cccs1 (stereo unspecified),·,·,·,·,·,3.6,·,·
CCOc1ncccc1C(=O)Nc1cc(S(=O)(=O)N2CCOCC2)ccc1OCC(F)(F)F,-1.5,29.2,0.1,-3.1,·,-2.3,0.7,9.5
CC[n+]1ccc(C)c2cc(S(=O)C(F)(F)F)ccc21 (stereo unspecified),2.5,2.3,-0.1,-0.9,-20.3,-13.1,·,·
CC(=NNC(=O)c1ccncc1)c1cccnc1,·,·,·,·,·,2.9,·,·
Cc1ccc(S(=O)(=O)N2CCCCC2)cc1NC(=O)c1cc(=O)[nH]c2ccccc12,0.2,67.1*,3.0,-5.3,·,-8.1,2.5,-2.6
COc1ccccc1C=NNC(=O)c1ccc(=O)n(C)c1,·,·,·,·,·,10.0,·,·
CCOC(=O)CN1C(=O)C(C)(C)Oc2ccc(C(=O)Nc3ccccc3OC)cc21,-4.1,-0.1,15.0,-7.3,-0.8,5.3,·,·
CCOc1ccc(S(=O)(=O)N2CCCCC2)cc1NC(=O)c1cccnc1OCC,-3.7,14.4,1.0,-4.5,·,-13.8,-7.0,14.5
COc1cccc(CN2CC(C(=O)NCCCc3ccc(C)cc3)CCC2=O)c1 (stereo unspecified),-3.7,1.9,-0.7,-4.7,3.8,4.2,-8.5,1.5
O=C(Cc1c(F)cccc1Cl)Nc1cc(S(=O)(=O)N2CCCCC2)ccc1N1CCOCC1,2.6,26.6,1.9,3.3,7.7,0.3,·,·
CCOC(=O)C1=C(COC(=O)COc2ccccc2C(C)C)NC(=O)NC1C (stereo unspecified),0.4,60.7*,·,-1.6,·,1.1,12.4,1.2
Cc1cc(=O)[nH]c(N=C(N)Nc2cccc3ccccc23)n1,·,·,·,·,·,3.7,·,·
CC(=NOCC(=O)NN=Cc1ccccc1)c1cccs1,·,·,·,·,·,2.2,·,·
CCn1cc(/C=C(\NC(=O)c2ccccc2)C(=O)N2CCOCC2)c2ccccc21,-4.0,55.3*,·,-3.7,-1.9,13.9,3.0,-2.6
CN(C)C(=O)c1ccc(NC(=O)CSc2nnc(-c3ccc4c(c3)OCO4)o2)cc1,0.0,3.0,·,7.9,·,0.7,·,·
SMILES,APOBEC3A inh,Arrestin-AP2 inh,AHR activator,APOBEC3G inh,PolyA inhibitor,UCH37 inh,Arr-AP2 CP1,GST-FITC bead
Cc1cccc(C=NNC(=O)CC(=O)NCCc2ccccc2)c1,·,·,·,·,·,3.6,·,·
COc1ccc(S(=O)(=O)N2CCN(C)CC2)cc1NC(=O)c1ccccc1C,1.0,26.2,-1.0,-13.6,6.8,0.3,-1.4,-3.5
CC1(C)CC2(CCO1)N1CC3(C)CN2CC(C)(C1)C3=O (stereo unspecified),-1.5,83.8*,0.4,-2.0,4.2,5.2,-1.3,-2.8
CC(=O)Nc1cccc(NC(=O)C2CC(=O)N(C3CCCCC3)C2)c1 (stereo unspecified),-0.9,60.9*,-2.0,-0.4,-22.3,0.9,9.2,-6.3
COc1cc2cc(C(=O)NN=Cc3ccccc3Cl)[nH]c2cc1OC,·,·,·,·,·,-66.6,·,·
CSc1nncc(C(C)=NNc2ccccc2)n1,·,·,·,·,·,-1.4,·,·
CCOc1ncccc1C(=O)Nc1cc(S(=O)(=O)N2CCCCC2)ccc1C,-1.4,3.6,6.6,-7.0,·,3.2,6.8,5.9
COc1ccc(C=Nn2c(-c3cc(C)[nH]n3)n[nH]c2=S)cc1,·,·,·,·,·,3.6,·,·
CCN(CC)C(=O)Cn1c(=O)n(C)c2ccccc21,4.2,33.2,-2.9,-1.1,-3.5,-1.2,·,·
CCN(CC)c1ccc(/C=N/NC(=O)Cc2cccs2)c(O)c1,·,60.9*,3.9,·,-11.3,·,2.4,-3.8
Nc1ncc(-n2cncn2)c(-c2ccc(Cl)cc2)n1,-0.8,55.6*,-1.3,0.3,3.1,3.4,-10.9,-1.6
Cc1ccc(C(=O)N/C(=C\c2ccco2)C(=O)NCCN2CCOCC2)cc1C,-2.7,55.5*,-2.8,-2.8,-18.6,4.7,-4.6,0.7
COC(=O)c1ccc(C=NOCC(=O)Nc2cc(F)ccc2F)cc1,·,·,·,·,·,0.3,·,·
CCOC(=O)C1=C(COC(=O)COc2ccccc2OCC)NC(=O)NC1C (stereo unspecified),-3.2,-3.7,-1.2,-6.4,-17.8,5.6,-0.8,-10.9
CCOC(=O)C1=C(COC(=O)COc2ccc(OCC)cc2)NC(=O)NC1C (stereo unspecified),-2.2,15.6,-2.2,18.6,-21.0,0.9,-7.7,-7.3
